According to ChEMBL document CHEMBL1148329, “Synthesis and structure-activity studies on N-[5-(1H-imidazol-4-yl)-5,6,7,8-tetrahydro-1-naphthalenyl]methanesulfonamide, an imidazole-containing alpha(1A)-adrenoceptor agonist” (J Med Chem, 2004):
Active and inactive are the calls of the source. No cut-off for these calls is given here.

Assays:
[1] = target: T1, Alpha-2A adrenergic receptor (Homo sapiens, UniProt P08913); experiment: In vitro binding affinity towards alpha-2A adrenergic receptor of human clone in radioligand binding assay
T1 sequence (P08913 whole entry): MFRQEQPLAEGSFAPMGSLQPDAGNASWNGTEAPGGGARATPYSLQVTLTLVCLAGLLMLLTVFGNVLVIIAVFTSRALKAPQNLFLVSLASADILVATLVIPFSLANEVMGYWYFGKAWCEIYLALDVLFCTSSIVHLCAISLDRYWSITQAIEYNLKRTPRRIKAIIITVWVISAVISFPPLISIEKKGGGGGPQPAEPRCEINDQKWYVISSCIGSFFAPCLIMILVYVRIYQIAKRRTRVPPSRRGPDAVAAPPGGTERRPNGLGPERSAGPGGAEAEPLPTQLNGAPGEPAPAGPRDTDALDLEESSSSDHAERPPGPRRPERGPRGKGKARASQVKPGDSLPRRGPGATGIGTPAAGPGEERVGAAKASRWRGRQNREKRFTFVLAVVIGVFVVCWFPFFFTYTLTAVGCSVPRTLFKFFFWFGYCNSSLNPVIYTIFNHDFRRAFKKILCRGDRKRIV

[2] = target: T2, Alpha-1A adrenergic receptor (Oryctolagus cuniculus) (UniProt O02824); experiment: Efficacy relative to phenylephrine (PE) to constrict tissue containing the alpha-1A adrenergic receptor in rabbit urethra; assay type: functional, tissue-based
T2 sequence (whole entry): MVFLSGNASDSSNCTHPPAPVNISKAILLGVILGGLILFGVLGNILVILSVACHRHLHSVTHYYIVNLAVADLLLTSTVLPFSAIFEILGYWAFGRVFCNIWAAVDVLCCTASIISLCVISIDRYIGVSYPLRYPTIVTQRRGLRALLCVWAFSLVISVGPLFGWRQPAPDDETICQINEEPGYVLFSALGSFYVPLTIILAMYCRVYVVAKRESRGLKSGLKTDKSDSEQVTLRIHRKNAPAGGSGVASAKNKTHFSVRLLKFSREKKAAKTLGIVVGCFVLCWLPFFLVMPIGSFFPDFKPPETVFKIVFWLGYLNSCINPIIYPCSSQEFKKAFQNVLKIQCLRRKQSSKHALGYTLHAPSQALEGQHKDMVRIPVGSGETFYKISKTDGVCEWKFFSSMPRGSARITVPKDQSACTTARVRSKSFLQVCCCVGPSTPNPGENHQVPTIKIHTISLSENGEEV
Method in brief: (§1)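 α1-agonist dose–response curves in isolated tissue: rabbit urethra (α1A), rat spleen (α1B), rat aorta (α1D). Agonist potency and efficacy read from the concentration–response curves.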

[3] = target: T2, Alpha-1A adrenergic receptor (Oryctolagus cuniculus); experiment: Functional agonism of the compounds to constrict tissue containing the alpha-1A adrenergic receptor in rabbit urethra; assay type: tissue-based; method in brief: as §1
[4] = target: T3, Alpha-2A adrenergic receptor (Rattus norvegicus) (UniProt P22909); experiment: Functional agonism to constrict tissue containing alpha-2A adrenergic receptor in rat prostatic vas deferens; assay type: tissue-based
T3 sequence (whole entry): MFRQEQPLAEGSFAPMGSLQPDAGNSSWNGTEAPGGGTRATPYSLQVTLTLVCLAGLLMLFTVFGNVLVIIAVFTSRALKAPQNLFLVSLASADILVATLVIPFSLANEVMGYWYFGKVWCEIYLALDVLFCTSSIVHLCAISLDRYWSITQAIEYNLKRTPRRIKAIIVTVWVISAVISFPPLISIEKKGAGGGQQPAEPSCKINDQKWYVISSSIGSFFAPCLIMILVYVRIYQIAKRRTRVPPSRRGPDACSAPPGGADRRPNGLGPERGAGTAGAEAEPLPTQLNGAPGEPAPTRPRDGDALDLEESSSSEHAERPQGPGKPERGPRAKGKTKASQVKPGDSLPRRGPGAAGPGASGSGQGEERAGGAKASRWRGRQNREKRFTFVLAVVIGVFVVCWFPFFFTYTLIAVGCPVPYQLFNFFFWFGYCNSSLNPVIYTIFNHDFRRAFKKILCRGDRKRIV

[5] = target: T4, Alpha-1B adrenergic receptor (Mesocricetus auratus, UniProt P18841); experiment: In vitro binding affinity towards alpha-1B adrenergic receptor of hamster clone in radioligand binding assay; assay type: single protein
T4 sequence (P18841 whole entry): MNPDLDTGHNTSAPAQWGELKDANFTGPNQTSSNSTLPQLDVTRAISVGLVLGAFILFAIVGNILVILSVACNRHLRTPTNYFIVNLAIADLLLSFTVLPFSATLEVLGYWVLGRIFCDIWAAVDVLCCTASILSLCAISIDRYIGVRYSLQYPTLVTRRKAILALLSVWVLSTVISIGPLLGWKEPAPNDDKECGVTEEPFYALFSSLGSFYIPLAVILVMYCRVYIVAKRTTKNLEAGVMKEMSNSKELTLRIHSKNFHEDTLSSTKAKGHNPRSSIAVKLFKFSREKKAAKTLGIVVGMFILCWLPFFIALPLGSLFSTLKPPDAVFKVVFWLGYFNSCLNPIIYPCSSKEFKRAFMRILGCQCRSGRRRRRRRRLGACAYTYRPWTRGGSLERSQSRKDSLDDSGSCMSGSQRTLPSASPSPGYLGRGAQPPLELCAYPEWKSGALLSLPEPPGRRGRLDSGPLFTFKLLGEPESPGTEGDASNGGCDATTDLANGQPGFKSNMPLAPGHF
Method in brief: (§2)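 Radioligand binding at α1 subtypes: α1A from rat submaxillary gland, α1B hamster clone, α1D rat clone. Run essentially per an earlier method.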

[6] = tested on: Canis familiaris; experiment: Uroselectivity was determined by measuring effective dose required for 20 mmHg increase of mean arterial pressure (MAP) in vivo in dog; assay type: functional, Canis lupus familiaris, Artery
Method in brief: (§3)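 Dog model recording intraurethral pressure (IUP) and mean arterial pressure (MAP) simultaneously. Increasing iv doses given, maximal effect of each dose taken. Doses giving a 5 mmHg rise in IUP (ED Δ5) or 20 mmHg rise in MAP (ED Δ20) were calculated, in nmol/kg ± SEM, n ≥ 4 (2 or 3 where footnoted).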

[7] = Selectivity is ratio of efficacy of alpha-2A to that of alpha1A adrenoceptor; assay type: functional
[8] = organism: Rattus norvegicus; experiment: Relative affinities for alpha2B and alpha1A receptors
[9] = Relative affinities for alpha-2a and alpha-1A receptors
[10] = target: Alpha adrenergic receptor 1A and 1B (Rattus norvegicus) (UniProt P15823+P43140); experiment: Selectivity is ratio of pKi (binding affinity) of alpha-1B receptor to that of alpha-1A receptor.; assay type: protein assay
[11] = target: Alpha adrenergic receptor 1A and 1D (Rattus norvegicus) (UniProt P23944+P43140); experiment: Selectivity is ratio of pKi (binding affinity) of Alpha-1D to that of alpha1A; assay type: protein assay
[12] = target: T5, Alpha-2B adrenergic receptor (Rattus norvegicus, UniProt P19328); experiment: In vitro binding affinity towards alpha-2B adrenergic receptor of rat neonatal lung in radioligand binding assay
T5 sequence (P19328 whole entry): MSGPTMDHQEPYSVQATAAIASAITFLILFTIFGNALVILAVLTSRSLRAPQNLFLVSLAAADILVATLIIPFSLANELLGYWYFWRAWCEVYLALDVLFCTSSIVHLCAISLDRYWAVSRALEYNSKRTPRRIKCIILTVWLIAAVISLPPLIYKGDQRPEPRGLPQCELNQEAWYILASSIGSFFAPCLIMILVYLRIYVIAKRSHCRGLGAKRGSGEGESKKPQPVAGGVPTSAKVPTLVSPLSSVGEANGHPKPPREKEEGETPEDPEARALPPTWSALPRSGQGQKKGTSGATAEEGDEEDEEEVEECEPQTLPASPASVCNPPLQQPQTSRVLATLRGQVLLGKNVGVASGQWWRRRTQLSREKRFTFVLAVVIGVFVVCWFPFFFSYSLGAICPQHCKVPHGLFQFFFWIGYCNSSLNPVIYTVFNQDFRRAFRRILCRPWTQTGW

[13] = organism: Canis familiaris; experiment: Ratio of MAP ED delta20 to that of IUP ED delta5
[14] = target: T3, Alpha-2A adrenergic receptor (Rattus norvegicus); experiment: Efficacy relative to clonidine to constrict tissue containing the alpha-2A adrenergic receptor in rat prostatic vas deferens
[15] = target: T6, Alpha-1D adrenergic receptor (Rattus norvegicus, UniProt P23944); experiment: In vitro binding affinity towards alpha-1D adrenergic receptor of rat clone in radioligand binding assay; method in brief: as §2
T6 sequence (P23944 whole entry): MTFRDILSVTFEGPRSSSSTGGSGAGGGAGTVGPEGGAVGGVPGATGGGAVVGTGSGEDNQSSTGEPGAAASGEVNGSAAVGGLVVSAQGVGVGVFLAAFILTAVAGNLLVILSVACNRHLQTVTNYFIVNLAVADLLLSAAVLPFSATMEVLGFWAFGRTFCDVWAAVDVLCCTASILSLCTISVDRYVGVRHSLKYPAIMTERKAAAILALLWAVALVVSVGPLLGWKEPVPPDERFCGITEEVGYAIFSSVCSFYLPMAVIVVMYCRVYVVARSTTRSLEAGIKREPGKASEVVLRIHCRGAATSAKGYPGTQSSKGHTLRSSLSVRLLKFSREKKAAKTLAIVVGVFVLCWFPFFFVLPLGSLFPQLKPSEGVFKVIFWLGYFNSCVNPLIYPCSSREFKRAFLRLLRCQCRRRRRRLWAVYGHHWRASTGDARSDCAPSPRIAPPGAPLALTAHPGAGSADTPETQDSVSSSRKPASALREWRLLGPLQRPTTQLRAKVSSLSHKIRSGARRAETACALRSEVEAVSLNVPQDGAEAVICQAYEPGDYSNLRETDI

[16] = target: T7, Alpha-1A adrenergic receptor (Rattus norvegicus, UniProt P43140); experiment: In vitro binding affinity towards alpha-1A adrenergic receptor of rat submaxillary gland in radioligand binding assay; method in brief: as §2
T7 sequence (P43140 whole entry): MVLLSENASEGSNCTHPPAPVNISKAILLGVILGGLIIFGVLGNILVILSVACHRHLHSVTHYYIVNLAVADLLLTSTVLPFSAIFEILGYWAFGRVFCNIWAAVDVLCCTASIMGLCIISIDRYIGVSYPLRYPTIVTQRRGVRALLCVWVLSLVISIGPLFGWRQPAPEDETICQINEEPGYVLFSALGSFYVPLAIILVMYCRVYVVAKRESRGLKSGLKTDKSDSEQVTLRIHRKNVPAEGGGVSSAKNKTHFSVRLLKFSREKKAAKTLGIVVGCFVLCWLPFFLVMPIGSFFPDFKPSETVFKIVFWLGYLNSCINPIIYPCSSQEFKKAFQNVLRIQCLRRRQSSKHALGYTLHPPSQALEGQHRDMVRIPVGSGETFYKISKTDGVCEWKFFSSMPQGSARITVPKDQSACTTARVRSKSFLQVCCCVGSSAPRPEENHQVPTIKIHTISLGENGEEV

[17] = target: Alpha-1A adrenergic receptor (Oryctolagus cuniculus) (UniProt O02824); experiment: Functional agonism of the compounds to constrict tissue containing the alpha-1A adrenergic receptor in rabbit urethra; Inactive
[18] = target: T8, Alpha-1D adrenergic receptor (Rattus norvegicus) (UniProt P23944); experiment: Functional agonism of the compounds to constrict tissue containing the alpha-1D adrenergic receptor in rat aorta; assay type: tissue-based
T8 sequence (whole entry): T6 sequence (P23944 whole entry)
Method in brief: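 Agonist dose–response curves were run on isolated tissue: rabbit urethra for α1A, rat spleen for α1B, and rat aorta for α1D.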

[19] = target: T8, Alpha-1D adrenergic receptor (Rattus norvegicus); experiment: Efficacy relative to phenylephrine (PE) constrict tissue containing the alpha-1D adrenergic receptor in rat aorta; assay type: functional, tissue-based; method in brief: as §1
[20] = tested on: Canis familiaris; experiment: Uroselectivity was determined by measuring effective dose required for 5 mmHg increase of intraurethral pressure (IUP) in vivo in dog; assay type: functional, Canis lupus familiaris; method in brief: as §3
[21] = target: T9, Alpha-1A adrenergic receptor (Bos taurus, UniProt P18130); experiment: In vitro binding affinity towards alpha-1A adrenergic receptor of bovine clone in radioligand binding assay
T9 sequence (P18130 whole entry): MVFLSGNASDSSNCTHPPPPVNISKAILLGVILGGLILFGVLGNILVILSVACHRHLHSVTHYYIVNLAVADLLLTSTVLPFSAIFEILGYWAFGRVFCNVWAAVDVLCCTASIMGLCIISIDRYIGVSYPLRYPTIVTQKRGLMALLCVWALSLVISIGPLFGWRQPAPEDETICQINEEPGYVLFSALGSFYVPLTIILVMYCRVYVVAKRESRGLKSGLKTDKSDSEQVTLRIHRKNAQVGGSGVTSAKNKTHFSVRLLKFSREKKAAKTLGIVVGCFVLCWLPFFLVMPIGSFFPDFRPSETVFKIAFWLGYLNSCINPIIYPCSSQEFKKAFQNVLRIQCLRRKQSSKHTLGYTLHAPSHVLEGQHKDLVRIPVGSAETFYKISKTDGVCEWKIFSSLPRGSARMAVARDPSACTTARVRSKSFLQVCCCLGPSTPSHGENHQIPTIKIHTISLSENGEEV

Chain of Alpha adrenergic receptor 1A and 1B (Rattus norvegicus) (P15823 whole entry, looked up, one chain of several): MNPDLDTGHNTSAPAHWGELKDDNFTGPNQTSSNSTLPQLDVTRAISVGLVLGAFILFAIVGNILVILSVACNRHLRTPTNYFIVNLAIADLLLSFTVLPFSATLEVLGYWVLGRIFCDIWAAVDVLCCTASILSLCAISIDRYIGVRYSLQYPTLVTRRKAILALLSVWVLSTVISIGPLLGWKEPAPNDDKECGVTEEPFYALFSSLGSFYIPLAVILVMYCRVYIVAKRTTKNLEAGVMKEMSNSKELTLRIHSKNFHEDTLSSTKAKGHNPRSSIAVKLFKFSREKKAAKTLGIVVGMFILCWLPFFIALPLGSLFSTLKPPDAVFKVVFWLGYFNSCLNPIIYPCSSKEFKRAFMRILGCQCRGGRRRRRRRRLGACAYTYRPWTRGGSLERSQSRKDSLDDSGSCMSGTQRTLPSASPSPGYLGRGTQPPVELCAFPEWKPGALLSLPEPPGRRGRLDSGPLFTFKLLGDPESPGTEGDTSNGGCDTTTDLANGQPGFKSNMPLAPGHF

Row | Compound | Ki [1] | Efficacy [2] | Ki [5] | ED delta20 [6] | Selectivity [8] | Selectivity [9] | Selectivity [10] | Selectivity [11] | Ki [12] | Ki [15] | other results
1 | CCS(=O)(=O)Nc1cccc2c1CCCC2c1c[nH]cn1 (single isomer, unassigned; (+)) | 132 nM | 71% | 1320 nM | 34 nM/kg | 40 | 3 | 30 | 20 | 1700 nM | – | pD2 [3]: 6.77; pD2 [4]: 5.95; Selectivity [7]: 7; Ratio [13]: 3.3; Efficacy [14]: 66%
2 | CCS(=O)(=O)Nc1cccc2c1CCCC2CN (stereo not drawn) | – | – | > 10000 nM | – | – | – | > 10 | > 10 | – | > 10000 nM | Ki [16]: 794 nM; pD2 [17]: inactive
3 | CS(=O)(=O)Nc1c(O)ccc2c1CCCC2C1=NCCN1 (stereo not drawn) | 33.1 nM | 88% | 2950 nM | 0.27 nM/kg | – | – | – | – | 245 nM | 1480 nM | pD2 [18]: 5.59; Efficacy [19]: 100%; ED delta5 [20]: 0.16 nM/kg
4 | CCS(=O)(=O)Nc1ccc2c(c1)C(c1c[nH]cn1)CCC2 (stereo not drawn) | 22.9 nM | – | 1350 nM | – | 0.02 | 0.02 | 1 | 0.2 | 22.4 nM | 339 nM | Ki [21]: 2040 nM
